Legend:
MCF7 = test: Cytotoxicity against human MCF7 cells assessed as decrease in cell viability at 20 uM after 48 hrs by SRB method relative to control; format: functional
HT-29 [1] = test: Cytotoxicity against human HT-29 cells assessed as cell viability at 34 uM after 48 hrs by MTT assay; format: functional; conditions: HT-29, 48 h, read-out: Activity
MDA-MB-231 [2] = test: Cytotoxicity against human MDA-MB-231 cells assessed as decrease in cell viability after 48 hrs by trypan blue exclusion and LDH release; conditions: MDA-MB-231, 48 h
NCI-H460 [3] = test: Cytotoxicity against human NCI-H460 cells assessed as cell viability at 34 uM after 48 hrs by trypan blue exclusion and LDH release; conditions: NCI-H460, 48 h
SK-MEL-2 [4] = test: Cytotoxicity against human SK-MEL-2 cells assessed as cell viability at 34 uM after 48 hrs by MTT assay; format: functional; conditions: SK-MEL-2, 48 h, read-out: Activity
LN-229 [5] = test: Cytotoxicity against human LN229 cells assessed as cell viability at 34 uM after 48 hrs by MTT assay; format: functional; conditions: LN-229, 48 h, read-out: Activity
[6] = Tmax in mouse at 100 mg/kg, po by HPLC method; format: ADME, organism-based; conditions: in vivo
Procedure, shortened: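 Given orally in a self-microemulsifying delivery system (60% surfactant, emulsifier OP:Cremophor EL 1:1; 30% PEG 400 cosurfactant; 10% ethyl oleate oil), total volume no more than 100 μL. Plasma levels measured by previously described methods.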

A549 [7] = test: Cytotoxicity against human A549 cells assessed as decrease in cell viability at 20 uM after 48 hrs by SRB method relative to control; format: functional
[8] = Plasma concentration in mouse at 10 mg/kg, iv at 120 mins by LC-MS/MS method; format: ADME, organism-based
Procedure, shortened: (§1)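 For IV dosing, compound dissolved in DMSO:ethanol (2:1), total volume no more than 30 μL. For oral dosing, compound given in a self-microemulsifying delivery system (60% surfactant, emulsifier OP:Cremophor EL 1:1; 30% PEG 400; 10% ethyl oleate), total volume no more than 100 μL. Plasma levels measured by previously described methods.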

A549 [9] = test: Cytotoxicity against human A549 cells assessed as decrease in cell viability after 48 hrs by trypan blue exclusion and LDH release; conditions: A549, 48 h
U-87 MG [10] = test: Cytotoxicity against human U87 cells assessed as decrease in cell viability after 48 hrs by trypan blue exclusion and LDH release
BXPC-3 [11] = test: Cytotoxicity against human BxPC3 cells assessed as cell viability at 34 uM after 48 hrs by MTT assay; format: functional; conditions: BXPC-3, 48 h, read-out: Activity
[12] = Cmax in mouse at 100 mg/kg, po by HPLC method; format: ADME, organism-based; design: dose 100 mg/kg, route oral; conditions: in vivo
Procedure, shortened: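 For oral dosing, polyphenol was dissolved in a self-microemulsifying delivery system: 60% surfactant (emulsifier OP:Cremophor EL 1:1), 30% cosurfactant (PEG 400) and 10% oil (ethyl oleate). Total volume given was never above 100 μL. Plasma levels were quantified by previously described methods.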

COLO 201 [13] = test: Cytotoxicity against human COLO201 cells assessed as cell viability at 34 uM after 48 hrs by trypan blue exclusion and LDH release; conditions: COLO 201, 48 h
T47D [14] = test: Cytotoxicity against human T47D cells assessed as decrease in cell viability after 48 hrs by trypan blue exclusion and LDH release
NCI-H460 [15] = test: Cytotoxicity against human NCI-H460 cells assessed as decrease in cell viability after 48 hrs by MTT assay; format: functional, cell-based; conditions: NCI-H460, 48 h
A-375 = test: Cytotoxicity against human A375 cells assessed as decrease in cell viability at 20 uM after 48 hrs by SRB method relative to control; format: functional
COLO 201 [16] = test: Cytotoxicity against human COLO201 cells assessed as decrease in cell viability after 48 hrs by trypan blue exclusion and LDH release; conditions: COLO 201, 48 h
[17] = Cmax in mouse at 10 mg/kg, iv by LC-MS/MS method; format: ADME, organism-based; design: dose 10 mg/kg, route intravenous; conditions: in vivo
Procedure, shortened: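 Mouse iv dosing used polyphenol dissolved in DMSO:ethanol (2:1), with total injected volume never above 30 μL. Plasma levels were measured by previously described methods.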

U-87 MG [18] = test: Cytotoxicity against human U87 cells assessed as cell viability at 34 uM after 48 hrs by MTT assay; format: functional, U-87MG ATCC; conditions: read-out: Activity
[19] = Cytotoxicity against human MML1 cells assessed as decrease in cell viability after 48 hrs by MTT assay; format: functional, cell-based
[20] = Plasma concentration in mouse at 10 mg/kg, iv at 60 mins by LC-MS/MS method; format: ADME, organism-based; procedure, shortened: as §1
T47D [21] = test: Cytotoxicity against human T47D cells assessed as cell viability at 34 uM after 48 hrs by MTT assay; format: functional; conditions: read-out: Activity
LN-229 [22] = test: Cytotoxicity against human LN229 cells assessed as decrease in cell viability after 48 hrs by trypan blue exclusion and LDH release; conditions: LN-229, 48 h
HT-29 [23] = test: Cytotoxicity against human HT-29 cells assessed as decrease in cell viability after 48 hrs by trypan blue exclusion and LDH release; conditions: HT-29, 48 h
A549 [24] = test: Cytotoxicity against human A549 cells assessed as cell viability at 34 uM after 48 hrs by trypan blue exclusion and LDH release; conditions: A549, 48 h
[25] = Tmax in mouse at 10 mg/kg, iv by LC-MS/MS method; format: ADME, organism-based; conditions: in vivo; procedure, shortened: as §1
SK-MEL-2 [26] = test: Cytotoxicity against human SK-MEL-2 cells assessed as decrease in cell viability after 48 hrs by MTT assay; format: functional, cell-based; conditions: SK-MEL-2, 48 h
PANC-1 [27] = test: Cytotoxicity against human PANC1 cells assessed as decrease in cell viability after 48 hrs by MTT assay; format: functional, cell-based; conditions: PANC-1, 48 h
[28] = Plasma concentration in mouse at 100 mg/kg, po at 60 mins by LC-MS/MS method; format: ADME, organism-based; procedure, shortened: as §1
HT-29 [29] = test: Cytotoxicity against human HT-29 cells assessed as decrease in cell viability at 20 uM after 48 hrs by SRB method relative to control; format: functional
BXPC-3 [30] = test: Cytotoxicity against human BxPC3 cells assessed as decrease in cell viability after 48 hrs by MTT assay; format: functional, cell-based; conditions: BXPC-3, 48 h
MDA-MB-231 [31] = test: Cytotoxicity against human MDA-MB-231 cells assessed as cell viability at 34 uM after 48 hrs by MTT assay; format: functional; conditions: MDA-MB-231, 48 h, read-out: Activity
PANC-1 [32] = test: Cytotoxicity against human PANC1 cells assessed as cell viability at 34 uM after 48 hrs by MTT assay; format: functional; conditions: PANC-1, 48 h, read-out: Activity
[33] = Cytotoxicity against human MML1 cells assessed as cell viability at 34 uM after 48 hrs by MTT assay; format: functional; conditions: read-out: Activity
PANC-1 [34] = test: Cytotoxicity against human PANC1 cells assessed as cell viability at 14 uM after 48 hrs by MTT assay; format: functional; conditions: PANC-1, 48 h, read-out: Activity
[35] = Cytotoxicity against human MML1 cells assessed as cell viability at 14 uM after 48 hrs by MTT assay; format: functional; conditions: read-out: Activity
T47D [36] = test: Cytotoxicity against human T47D cells assessed as cell viability at 14 uM after 48 hrs by MTT assay; format: functional; conditions: read-out: Activity
SK-MEL-2 [37] = test: Cytotoxicity against human SK-MEL-2 cells assessed as cell viability at 14 uM after 48 hrs by MTT assay; format: functional; conditions: SK-MEL-2, 48 h, read-out: Activity
Homo sapiens = test: Renal toxicity in patient assessed as decrease in glomerular flow rate at 1400 mg/m'2, iv administered as bolus dose measured after 24 hrs relative to control; format: organism-based; design: scale not given: the % may be the effect or the level left; conditions: in vivo
A549 [38] = test: Cytotoxicity against human A549 cells assessed as cell viability at 14 uM after 48 hrs by MTT assay; format: functional; conditions: A549, 48 h, read-out: Activity
HT-29 [39] = test: Cytotoxicity against human HT-29 cells assessed as cell viability at 14 uM after 48 hrs by MTT assay; format: functional; conditions: HT-29, 48 h, read-out: Activity
COLO 201 [40] = test: Cytotoxicity against human COLO201 cells assessed as cell viability at 14 uM after 48 hrs by MTT assay; format: functional; conditions: COLO 201, 48 h, read-out: Activity
MDA-MB-231 [41] = test: Cytotoxicity against human MDA-MB-231 cells assessed as cell viability at 14 uM after 48 hrs by MTT assay; format: functional; conditions: MDA-MB-231, 48 h, read-out: Activity
LN-229 [42] = test: Cytotoxicity against human LN229 cells assessed as cell viability at 14 uM after 48 hrs by MTT assay; format: functional; conditions: LN-229, 48 h, read-out: Activity
NCI-H460 [43] = test: Cytotoxicity against human NCI-H460 cells assessed as cell viability at 14 uM after 48 hrs by MTT assay; format: functional; conditions: NCI-H460, 48 h, read-out: Activity
BXPC-3 [44] = test: Cytotoxicity against human BxPC3 cells assessed as cell viability at 14 uM after 48 hrs by MTT assay; format: functional; conditions: BXPC-3, 48 h, read-out: Activity
U-87 MG [45] = test: Cytotoxicity against human U87 cells assessed as cell viability at 14 uM after 48 hrs by MTT assay; format: functional, U-87MG ATCC; conditions: read-out: Activity

COc1cc(/C=C/c2ccc(O)cc2)cc(OC)c1 [PTEROSTILBENE]
Activity (MCF7): 25%
viability at 34 µM (HT-29 [1]): 96%
IC50 (MDA-MB-231 [2]): 63 µM
viability at 34 µM (NCI-H460 [3]): 83%
viability at 34 µM (SK-MEL-2 [4]): 85%
viability at 34 µM (LN-229 [5]): 98%
Tmax [6]: 10 min
Activity (A549 [7]): 40%
concentration at 2 h [8]: < 1 µM
IC50 (A549 [9]): 26 µM
IC50 (U-87 MG [10]): 34 µM
viability at 34 µM (BXPC-3 [11]): 97%
Cmax [12]: 25 µM
viability at 34 µM (COLO 201 [13]): 95%
IC50 (T47D [14]): 35 µM
IC50 (NCI-H460 [15]): 17 µM
Activity (A-375): 30%
IC50 (COLO 201 [16]): 29 µM
Cmax [17]: 67 µM
viability at 34 µM (U-87 MG [18]): 103%
IC50 [19]: 17 µM
concentration at 1 h [20]: 15 µM
viability at 34 µM (T47D [21]): 91%
IC50 (LN-229 [22]): 14 µM
IC50 (HT-29 [23]): 28 µM
viability at 34 µM (A549 [24]): 81%
Tmax [25]: 5 min
IC50 (SK-MEL-2 [26]): 17 µM
IC50 (PANC-1 [27]): 50 µM
concentration at 1 h [28]: < 1 µM
Activity (HT-29 [29]): 10%
IC50 (BXPC-3 [30]): 31 µM
viability at 34 µM (MDA-MB-231 [31]): 90%
viability at 34 µM (PANC-1 [32]): 94%
viability at 34 µM [33]: 87%

O=c1c(O)c(-c2ccc(O)c(O)c2)oc2cc(O)cc(O)c12 [QUERCETIN]
IC50 (MDA-MB-231 [2]): 20 µM
Tmax [6]: 15 min
viability at 14 µM (PANC-1 [34]): 102%
IC50 (A549 [9]): 13 µM
viability at 14 µM [35]: 103%
IC50 (U-87 MG [10]): 23 µM
Cmax [12]: 8 µM
IC50 (T47D [14]): 11 µM
IC50 (NCI-H460 [15]): 12 µM
IC50 (COLO 201 [16]): 19 µM
viability at 14 µM (T47D [36]): 100%
viability at 14 µM (SK-MEL-2 [37]): 97%
Activity (Homo sapiens): 20%
Cmax [17]: 27 µM
viability at 14 µM (A549 [38]): 104%
IC50 [19]: 15 µM
concentration at 1 h [20]: < 1 µM
viability at 14 µM (HT-29 [39]): 94%
IC50 (LN-229 [22]): 12 µM
viability at 14 µM (COLO 201 [40]): 101%
IC50 (HT-29 [23]): 18 µM
Tmax [25]: 5 min
viability at 14 µM (MDA-MB-231 [41]): 103%
viability at 14 µM (LN-229 [42]): 106%
IC50 (SK-MEL-2 [26]): 12 µM
viability at 14 µM (NCI-H460 [43]): 95%
IC50 (PANC-1 [27]): 62 µM
viability at 14 µM (BXPC-3 [44]): 96%
concentration at 1 h [28]: < 1 µM
IC50 (BXPC-3 [30]): 16 µM
viability at 14 µM (U-87 MG [45]): 97%

Source: ChEMBL document CHEMBL4184147, “Polyphenolic Phytochemicals in Cancer Prevention and Therapy: Bioavailability versus Bioefficacy” (J Med Chem, 2017)
